Assay results collected from several papers.
Compare with care: the assays were run in different laboratories.
Target: Calcium/calmodulin-dependent protein kinase type 1B (PNCK, Homo sapiens, UniProt Q6P2M8)

| SMILES | test | setting | remaining binding |
| --- | --- | --- | --- |
| F[C@@H]1CCN(c2nccc(-c3cnn4ncccc34)n2)C1 | binding | 1 µM | 100% |
| COc1ncc2cc3ccccc3nc2c1C#N | cell-free assay, competition with immobilised ligand | 5 µM | 95% |
| CC(=O)N1CCC(c2ccc(C(=O)NC(=N)N)cc2C(F)(F)F)CC1 | cell-free assay, competition with immobilised ligand | 1 µM | 100% |
| CN(c1nccc(-c2cnn3ncccc23)n1)C1CC1 | binding | 1 µM | 98% |
| O=C(NCCCN1CCOCC1)c1ccc(Nc2nccc(-c3cc4ccccc4s3)n2)cc1 | binding, competition with immobilised ligand | 1 µM | 61% |
| C[C@@H]1CCN(c2nccc(-c3cnn4ncccc34)n2)C1 | binding | 1 µM | 89% |
| CC1=C(C#N)[C@@H](c2ccc3[nH]nc(C)c3c2)C(C#N)=C(c2ccc(Cl)cc2)N1 | cell-free assay, competition with immobilised ligand | 1 µM | 98.5% |
| CC1CCCN1c1nccc(-c2cnn3ncccc23)n1 (stereo not shown) | binding | 1 µM | 82% |
| O=C(NCCCN1CCOCC1)c1ccc(Nc2ncc(Cl)c(-c3ccc(Cl)s3)n2)cc1 | binding, competition with immobilised ligand | 1 µM | 82% |
| N[C@@H]1CCN(c2nccc(-c3cnn4ncccc34)n2)C1 | binding | 1 µM | 100% |
| CNCc1ccccc1-c1csc([C@H](C)Nc2nc(C)nc3cc(OC)c(OC)cc23)c1 | cell-free assay, competition with immobilised ligand | 1 µM | 100% |
| FC(F)(F)Oc1cccc(-c2cnc3ccc(-c4ccncc4)nn23)c1 | cell-free assay, competition with immobilised ligand | 5 µM | 100% |
| N#CC1(c2ccccn2)CCN(Cc2cc(C(=O)N3CCCC3)c(=O)n3ccccc23)CC1 | cell-free assay, competition with immobilised ligand | 1 µM | 90% |
| O=C(Nc1c[nH]nc1C(=O)NC1CCNCC1)c1cc(F)cc(F)c1 | binding, competition with immobilised ligand | 1 µM | 100% |
| Cc1cnc(Nc2ccc(C(=O)N3CCC(N4CCCC4)CC3)cc2)nc1-c1cc2ccccc2s1 | binding, competition with immobilised ligand | 1 µM | 36% |
| COc1cc(-c2cn(C3CCc4ccccc4N(CC(F)(F)F)C3=O)nn2)ccc1-n1ccc(C)n1 (stereo not shown) | cell-free assay, competition with immobilised ligand | 1 µM | 100% |
| COc1cnc(Nc2cccc(S(N)(=O)=O)c2)nc1N1CCN(c2ccccc2)CC1 | binding, competition with immobilised ligand | 1 µM | 92% |
| CC(C)(O)c1cncc(-c2nc3ccc(F)cc3n2C2CC2)c1 | cell-free assay, competition with immobilised ligand | 1 µM | 100% |
| Cc1cnn2ncc(-c3ccnc(N(C)C)n3)c2c1 | binding | 1 µM | 97% |
